Measurements collected from several papers.
Observed: cell growth or viability

CC(=NNC(=O)c1ccccc1)c1ccc(Nc2nnc(-c3ccc(Cl)cc3)c3ccccc23)cc1  cell death (MCF7; MTT; 0.625 µM): 1.42%
C[C@@H]1CC[C@@H]([C@](C)(O)CNCc2ccccc2F)[C@H](OCc2ccccc2)C1  inhibition (MCF7; MTT; 10 µM; 72 h): 39%
CC(=O)c1nn(-c2ccc(C)cc2)/c(=N/N=C(\C)c2ccc(NC(=O)c3ccccc3)cc2)s1  viability (MCF7; MTT; 10 µM): 6.47%
Cc1c(C(=O)O)ccc2c3n(nc12)[C@@H]1[C@H](C3)N(CC2CC2)[C@@]2(C(=O)Nc3cc(Cl)ccc32)[C@H]1c1cccc(Cl)c1F  GI50 (SJSA-1; resazurin): 7 nM
O=C(Nc1ccc(Oc2nnc(-c3ccc(Cl)cc3)c3ccccc23)cc1)c1cccc([N+](=O)[O-])c1  cell death (MCF7; MTT; 10 µM): 92%
CC(=O)Nc1ccc(/C(C)=N/N=c2\sc(C(C)=O)nn2-c2ccc(C)cc2)cc1  viability (MCF7; MTT; 0.312 µM): 99.7%
COc1ccc(CNC[C@](O)(COCc2ccc(OC)cc2)[C@@H]2CC[C@@H](C)C[C@H]2OCc2ccc(OC)cc2)cc1  inhibition (MCF7; MTT; 10 µM; 72 h): 101%
CC(=NNC(=O)c1ccccc1Br)c1ccc(Nc2nnc(-c3ccc(Cl)cc3)c3ccccc23)cc1  viability (MCF7; MTT; 0.625 µM; 24 h): 75.9%
C=C(COCc1ccc(OC)cc1)[C@@H]1CC[C@@H](C)C[C@H]1OCc1ccc(OC)cc1  inhibition (MCF7; MTT; 30 µM; 72 h): 24%
CC(=O)Nc1ccc(Oc2nnc(-c3ccc(Cl)cc3)c3ccccc23)cc1  cell death (MCF7; MTT; 1.25 µM): 93.9%
CCOC(=O)c1nn(-c2cccc(Cl)c2)/c(=N/N=C(\C)c2ccc(NC(=O)c3ccc(Cl)cc3)cc2)s1  viability (MCF7; MTT; 0.625 µM): 3.92%
S=C(Nc1ccccc1)Nc1ccc(Oc2nnc(-c3ccc(Cl)cc3)c3ccccc23)cc1  viability (MCF7; MTT; 0.312 µM; 24 h): 100%
C=CC(=O)NC1CCN(c2ncc3ncnc(Nc4ccc(Oc5ccc6c(c5)ncn6C)c(C)c4)c3n2)CC1  EC50 (C-33-A): 116 nM
CC(=O)c1nn(-c2ccccc2Cl)/c(=N/N=C(\C)c2ccc(NC(=O)c3ccccc3)cc2)s1  viability (MCF7; MTT; 0.156 µM): 9.62%
COc1ccc(COC[C@@](O)(CNCc2ccccc2)[C@@H]2CC[C@@H](C)C[C@H]2OCc2ccc(OC)cc2)cc1  inhibition (MCF7; MTT; 10 µM; 72 h): 96.2%
O=C(Nc1ccccc1)Nc1ccc(Oc2nnc(-c3ccc(Cl)cc3)c3ccccc23)cc1  viability (MCF7; MTT; 10 µM; 24 h): 5.36%
C=C(C)[C@@H]1CC[C@@H](C)C[C@H]1OCc1ccccc1  inhibition (MCF7; MTT; 30 µM; 72 h): 31.6%
CCOC(=O)c1nn(-c2cccc(Cl)c2)/c(=N/N=C(\C)c2ccc(NC(=O)c3ccccc3)cc2)s1  viability (MCF7; MTT; 0.625 µM): 2.63%
